Assay results from article PMC12219357 (Nature Communications, 2025).
Where “and” joins values, the source holds several entries; their conditions need not be identical. Identical values can stand only once. Entries after “also recorded” stand apart in the source; their conditions may differ. Where a SMILES comes first, the peptide text is derived from it. The star is where a group is joined. 5FAM = O=C1OC2(c3ccc(O)cc3Oc3cc(O)ccc32)c2ccc(C(=O)*)cc21

Legend:
Assay type in all cases: in vivo, human
[1] = tested on: adult patients with head and neck neoplasms undergoing parotidectomy or thyroidectomy
[2] = tested on: adult patients with head and neck neoplasms; experiment: Clinical laboratory assessments
How it was run: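 Test compound given as a single IV infusion over 30 min on Day 1, at dose tiers of 100–600 mg. Hematology, chemistry, coagulation and urinalysis were run at the preoperative visit, then repeated on Day 1 before dosing and at end of infusion. Histamine, tryptase, C3a and C5 were sampled before, during and after infusion. Further safety labs on Day 15 (±8 days) and Day 28 (+5 days). Summarized descriptively by dose.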

[3] = tested on: adult patients with head and neck neoplasms; experiment: Vital signs, physical examination and 12-lead ECG
[4] = Pharmacokinetics after intravenous infusion
[5] = tested on: nerves (head and neck surgery); experiment: Quantitative image analysis of intraoperative nerve fluorescence; settings: for Background fluorescence, mean pixel intensity (MPI): FL images
How it was run: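 Paired white-light and fluorescence images taken intraoperatively through a surgical microscope with a yellow 560 fluorescence module. Analysis used the green channel of fluorescence images and 5–20 elliptical ROIs per nerve and per adjacent non-nerve tissue. After background subtraction, SBR = nerve MPI / background MPI. Statistics: Welch ANOVA, Kruskal-Wallis, Wilcoxon rank sum.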

[6] = tested on: nerves (head and neck surgery); experiment: Visualization Scoring System; settings: 500 mg

In the case of `CC(C)[C@H](NC(=O)[C@H](Cc1ccc(O)cc1)NC(=O)[C@H](Cc1ccc(O)cc1)NC(=O)[C@@H]1CCCN1C(=O)[C@H](CCC(=O)O)NC(=O)[C@H](CCC(=O)O)NC(=O)[C@H](Cc1c[nH]c2ccccc12)NC(=O)[C@@H]1CCCN1C(=O)[C@@H](NC(=O)[C@H](CCC(N)=O)NC(=O)c1ccc2c(c1)C(=O)OC21c2ccc(O)cc2Oc2cc(O)ccc21)C(C)C)C(=O)N[C@H](C(=O)N[C@@H](CCCCN)C(=O)N[C@@H](CCCCN)C(=O)N[C@@H](CO)C(=O)N[C@@H](CO)C(=O)NCC(=O)NCC(N)=O)C(C)C` [bevonescein] (5FAM-QVPWEEPYYVVKKSSGG-NH2; C-terminus assumed), the “AEs greater than grade 1 attributable to the study drug” value ([1]; 27 patients) is reported as “no adverse events greater than grade 1”, the “AEs assessed as possibly related to the study drug” value ([1]; 27 subjects, all doses, resolved without intervention) is reported as “a single adverse event” and the “Tolerability of preoperative intravenous infusion” value ([1]; 100-600 mg) is reported as “well tolerated”. For the same compound, the “Dose-limiting toxicity (DLT)” value ([1]; all doses 100-600 mg, single IV infusion over 30 min, 27 patients, NCI CTCAE) was “no dose-limiting toxicity”, the “Hematology, chemistry, coagulation, and urinalysis findings” value ([2]; all patients, as deemed by the investigators) was “normal ranges or not clinically significant abnormalities” and the “Tryptase and complements C3a and C5 levels” value ([2]; during the study) was “remained stable”. The “Changes from baseline in vital signs” value ([3]; all cohorts) was “no clinically significant or relevant differences”, the ECG values ([3]; all patients, 12-lead ECG) was “normal or non-clinically significant abnormal ECG values” and the “Increase of mean unbound AUClast over the 6-fold increase in dose” value ([4]; 100 to 600 mg, bevonescein not bound to plasma or tissue proteins) was 6.1 fold. The Free fraction ([4]; from unbound vs total AUClast) was “approximately 30%”, the “SBR, FL images” value ([5]; 500 mg cohort (dose comparison)) was 3.0 ± 1.0 and the “Background fluorescence, mean pixel intensity (MPI)” value ([5]; 500 mg cohort) was 39.5 ± 17. For the same compound, the “Signal-to-background ratio (SBR), fluorescence (FL) images” value ([5]; 500 mg, 54 evaluable nerves in 14 subjects, mean ± SD) was 2.1 ± 0.8 and 2.08 ± 0.83, the “Fluorescent SBR of nerves, early (1-3 h) versus late (3-5 h) timing cohorts” value ([5]; 500 mg, infusion to incision, two-sided Wilcoxon rank sum test) was “not statistically different; also recorded: no significant difference” and the “Background fluorescence, mean pixel intensity (MPI)” value ([5]; 600 mg cohort, Welch ANOVA p < 0.01 vs 500 mg) was 73.2 ± 34. The “SBR, FL images” value ([5]; 600 mg cohort, Kruskal-Wallis p > 0.05 vs 500 mg) was 2.2 ± 1.6, the “Improvement in nerve length with FL images, share of subjects (so in the source)” value [6] was 78% and the “Subjects with some improvement in visible nerve length” value ([6]; 14 subjects) was 100%. For the same compound, the “Individual nerves with improvement in length measurements” value ([6]; n = 42/54 nerves, paired FL overlay vs WLR) was 78%.
